# HNF4A DNA FP: change in binding of human HNF4 alpha to DNA; activity change, % at 10 µM; P41235; HNF4a-FITC DNA binding, fluorescence polarization, 1 h; AID 1224865; 360,000 tested, 0.3% active; in the data active = activity change above about 30%, passing the limit was not always enough
# SENP1 inh: inhibitors of human SENP1 SUMO protease catalytic domain | recombinant SENP1 catalytic domain, CyPet-SUMO1-YPet FRET cleavage | Q9P0U3 | inhibition, % at 10 µM | 360,000 tested, 0.21% active | AID 624204;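 active = inhibition at least 30% at 10 µM, raw YFP signal under a set limit, fluorescence ratio 0.5 to 1.5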;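 note: 0% = enzyme with DMSO and 100% = no enzyme wells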
#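 system = hSENP1 catalytic domain, recombinant | reagent = SFCypet-SUMO1-SFYpet substrate at 25 nM | doses = one dose per compound, 10 µM, 0.5% DMSO | incubation = enzyme reaction for 50 min at room temperature, dark | measured by = FRET, CFP and YFP emission | controls = no-enzyme low, enzyme-DMSO high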
# CSN inh: CSN deneddylation inhibition; 360,000 tested, 0.38% active; inhibition, % at 12.5 µM; Purified CSN, SCF-Nedd8-OG deneddylation, fluorescence polarization; AID 651999; Q92905;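 active = pattern-corrected inhibition above about 35%, with an unprinted fluorescence ratio check between 0.5 and 1.5, limit read from the data, passing the limit was not always enough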;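 note: 0% = enzyme with substrate and 100% = substrate without enzyme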
#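 Test system: purified human Csn5 enzyme expressed in HEK293T cells. Amount: 0.24 nM enzyme. Reagent: SCFSkp2-Nedd8OG substrate at 10 nM final. Schedule: 90 min incubation of compound, enzyme and substrate at room temperature. Detection: fluorescence polarization. Read-out: % inhibition of substrate cleavage by Csn5.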
# Rpn11 inh: blocks the human proteasome subunit Rpn11 | human 26S proteasome, Ub4-pepOG fluorescence polarization; 20S core pre-blocked with epoxomicin | inhibition, % at 20 µM | 360,000 tested, 0.59% active | AID 588493;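 active = inhibition at 20 µM, scaled to each plate's controls, above about 33%, limit read from the data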
# Target sequence (O00487 whole entry, looked up): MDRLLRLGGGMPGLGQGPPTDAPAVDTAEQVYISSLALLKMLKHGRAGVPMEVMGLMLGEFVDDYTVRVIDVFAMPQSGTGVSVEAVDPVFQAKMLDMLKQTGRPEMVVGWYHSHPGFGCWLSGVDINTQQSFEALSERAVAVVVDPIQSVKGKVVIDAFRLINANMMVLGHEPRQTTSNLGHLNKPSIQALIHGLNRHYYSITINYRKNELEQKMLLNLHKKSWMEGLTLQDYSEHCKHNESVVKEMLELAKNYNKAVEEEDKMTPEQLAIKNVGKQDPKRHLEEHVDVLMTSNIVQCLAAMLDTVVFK
# ATG4B inh: blocks human ATG4B protease cleavage of LC3 substrate | ATG4B cleavage of LC3-PLA2, NBD-HPC fluorescence, 1 h | Q9Y4P1 | inhibition, % at 8.33 µM | 340,000 tested, 0.51% active; in the data active = inhibition above about 40%
# TPT1 inhibitor: blocks Candida albicans tRNA 2'-phosphotransferase; inhibition, % at 5 µM; 300,000 tested, 0.81% active; recombinant caTPT1, FP RNA substrate dephosphorylation;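 active = inhibition above the mean of all tested compounds plus 3 SD, set per screening campaign, cut at about 24% in these data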;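 note: plate controls were DMSO alone for no effect and ferristatin control at 100 nM for full effect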
# caTPT1 confirm: confirmation of Candida albicans TPT1 inhibitors. shares compounds with TPT1 inhibitor. recombinant caTPT1, fluorescence polarization, RNase T1 coupled. inhibition, % at 5 µM. 2,400 tested, 74% active. AID 2149;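 active = inhibition above the primary screen limit, the mean inhibition of all tested compounds plus 3 SD, cut at about 25% in these data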
# RNase T1 counter: blocks Aspergillus oryzae RNase T1, a TPT1 counter-screen; shares compounds with TPT1 inhibitor; RNase T1 cleavage, fluorescence polarization, 1536-well; inhibition, % at 5 µM; 2,400 tested, 83% active;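 active = inhibition above the solvent-only control well mean plus 3 SD, limit set per screening run, cut at about 23% in these data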;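 note: plate controls were DMSO wells with enzyme for no effect and wells without RNase T1 for full effect; inhibitors block cleavage so intact labeled substrate keeps polarization high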
# Target sequence (P00651 whole entry, looked up): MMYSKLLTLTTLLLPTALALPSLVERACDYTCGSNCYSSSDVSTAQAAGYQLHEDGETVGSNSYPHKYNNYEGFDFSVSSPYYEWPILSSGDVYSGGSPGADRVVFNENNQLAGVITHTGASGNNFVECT
# Numbers without * were called inactive; . = no result given. The list is not random: actives were taken first. Their share in the collection is about 2%.
SMILES,HNF4A DNA FP,SENP1 inh,CSN inh,Rpn11 inh,ATG4B inh,TPT1 inhibitor,caTPT1 confirm,RNase T1 counter
CC1(C)CNc2cc(N)ccc2S1,5.8,-28.5,18.6,21.8,-14.9,61.2*,31.9*,42.7*
CCN(CC)c1ccc(/C=C(/C#N)C(=O)NCc2ccccc2)o1,192.4,-26.4,167.3,.,-0.4,188.9*,196.5*,180.3*
O=C(Nc1ccn(CCCNCc2cccc3ccccc23)c(=O)n1)OCc1ccccc1,-2.7,-2.7,6.4,7.2,.,.,.,.
O=S1c2ccccc2Sc2ccccc21,2.0,-0.3,0.7,-7.8,5.4,.,.,.
CN(C)c1ccc(/C=C/C(=O)c2cccc(Br)c2)cc1,136.5,-23.1,-20.2,.,5.5,99.3*,97.3*,94.5*
Cc1cccc(NC(=O)CN2C(=O)N/C(=C/c3ccc(C)s3)C2=O)c1,59.6*,-11.7,23.8,.,7.6,83.3*,99.9*,107.9*
COC(CNC(=O)C1CCCN1C(=O)OCc1ccccc1)OC (stereo not given),-7.0,2.7,-0.7,-3.2,-0.6,42.9*,4.5,7.2
O=C(Nc1ccc(F)cc1)C(CCc1ccccc1)N1CCN(C(=O)c2ccco2)CC1 (stereo not given),-0.2,0.3,1.7,.,.,.,.,.
O=C(NCc1cccs1)c1ccc2sc([C@H]3C[C@H](O)[C@@H](CO)O3)nc2c1,1.8,-2.0,2.4,-6.2,.,.,.,.
CCCNC(=O)C1(C)CCCN(C(=O)Cc2cccc(OC)c2)C1 (stereo not given),0.9,2.5,0.1,-7.0,.,.,.,.
Cc1ccc(C2C(C#N)=C(N)SC(N)=C2C#N)c(C)c1,141.9,-27.8,-69.5,.,6.3,151.8*,78.8*,89.9*
COc1cc(OC)c(C(=O)OCC(=O)N2CCN(S(=O)(=O)c3ccc(C)cc3C)CC2)cc1OC,-1.6,0.5,3.4,2.3,-21.0,.,.,.
COc1ccc(OC)c(Nc2cc3ccccc3c(=O)[nH]2)c1,6.8,-41.0,26.1,-15.4,8.2,8.6,.,.
O=C(CCN1C(=O)/C(=C/c2cccs2)SC1=S)Nc1ccccn1,33.3*,14.6,13.7,.,3.3,32.5*,31.0*,42.3*
O=C1CC2CC1C(C(=O)O)C2C(=O)O (stereo not given),-5.2,1.0,-7.7,-1.1,-0.3,.,.,.
O=C1CSc2ccc(S(=O)(=O)N3CCN(c4ccccc4F)CC3)cc2N1,0.9,1.1,0.5,-1.9,3.1,28.0*,3.2,9.5
Cc1ccc(OCC(=O)NNC(=O)c2ccc(F)c(S(=O)(=O)N3CCOCC3)c2)cc1C,0.8,2.1,3.6,-2.5,.,.,.,.
N#Cc1c(SCC(=O)Nc2ccccc2C(F)(F)F)sc2c(O)cc(=O)[nH]c12,-3.7,-6.8,5.6,19.6,-0.1,-0.6,.,.
CCCCN1C(=O)C(CC(=O)NCCc2ccccn2)CC(C(=O)N(C(C)C)C(C)C)=C1C (stereo not given),-2.9,-0.8,-0.8,-4.4,.,.,.,.
COC1=C/C(=C/c2c(N)n3c(nc2=O)sc2cc(S(C)(=O)=O)ccc23)C=CC1=O,95.7*,-35.7,116.3,.,-9.4,54.3*,146.5*,143.0*
CCCCn1c(N)c(N(CCC(C)C)C(=O)COC(=O)c2ccc3ccccc3c2)c(=O)[nH]c1=O,5.5,-4.5,-0.8,0.2,-0.6,.,.,.
O=C(COC(=O)c1ncc(Cl)c(Cl)c1Cl)Nc1ccc(Cl)cn1,0.2,-18.9,6.5,7.9,5.1,7.0,.,.
COc1cccc(C2=CC(c3ccc(N(C)C)cc3)n3ncnc3N2)c1 (stereo not given),.,.,.,.,.,38.2*,33.8*,42.9*
Cn1c(N/N=C/c2cc3ccccc3nc2Cl)nc2ccccc21,60.3*,-25.0,10.9,10.1,-10.5,68.9*,10.0,18.9
COC(=O)N(C)C[C@@H]1OCc2cnnn2CCCC(=O)N([C@H](C)CO)C[C@@H]1C,-6.0,2.7,2.7,1.5,.,.,.,.
CCN(CC)c1ccc(C=N/C(C#N)=C(\N)C#N)cc1,27.6,-30.9,27.5,.,-5.2,82.6*,116.4*,121.0*

# Assay outcomes (PubChem BioAssay)
